This note sets out measurements from ChEMBL document CHEMBL1275272, “Synthesis, characterization and antimicrobial activity of some disubstituted 1,3,4-oxadiazoles carrying 2-(aryloxymethyl)phenyl moiety” (2010).

In brackets after ≈: the same amount, converted by molar mass.

Format in all cases: functional
One experiment relates to Escherichia coli. Briefly: Antibacterial activity against Escherichia coli after 16 to 18 hrs by serial dilution method. Particulars: for MIC: Escherichia coli. The method, boiled down:
(§1)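 The test compound was dissolved in DMF and serially diluted. A standard drop of the prepared microbial culture was added to each dilution, and tubes were incubated at 37 °C for 16–18 h. MIC was taken as the highest dilution that stayed clear with no visible turbidity.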

The next experiment concerns Staphylococcus aureus. In words: Antibacterial activity against Staphylococcus aureus after 16 to 18 hrs by serial dilution method. As to conditions: for MIC: Staphylococcus aureus. In a few lines:
as §1

Another experiment deals with Talaromyces marneffei. Briefly: Antifungal activity against Penicillium marneffei after 16 to 18 hrs by serial dilution method. Particulars: for MIC: Talaromyces marneffei. In a few lines:
as §1

The subject of a further experiment is Pseudomonas aeruginosa. Briefly: Antibacterial activity against Pseudomonas aeruginosa after 16 to 18 hrs by serial dilution method. As to conditions: for MIC: Pseudomonas aeruginosa. In a few lines: as §1
Experiment [1] deals with Trichophyton mentagrophytes. Briefly: Antifungal activity against Trichophyton mentagrophytes after 16 to 18 hrs by serial dilution method. Particulars: for MIC: Trichophyton mentagrophytes.
The next experiment concerns Klebsiella pneumoniae. Briefly: Antibacterial activity against Klebsiella pneumoniae after 16 to 18 hrs by serial dilution method. Particulars: for MIC: Klebsiella pneumoniae.
For another experiment, the system named is Aspergillus flavus. In words: Antifungal activity against Aspergillus flavus after 16 to 18 hrs by serial dilution method. As to conditions: for MIC: Aspergillus flavus. The method, boiled down:
as §1

Another experiment has as its system Aspergillus fumigatus. Briefly: Antifungal activity against Aspergillus fumigatus after 16 to 18 hrs by serial dilution method. As to conditions: for MIC: Aspergillus fumigatus.

One may read the MIC as the smallest concentration in the dilution series that meets the test's criterion for growth inhibition. A high value points to a less susceptible organism. With `Clc1ccc(OCc2ccccc2-c2nnc(SCc3ccccc3)o2)cc1`, the “inhibition zone (IZ)” value (in the experiment with Escherichia coli; with Staphylococcus aureus; in the experiment with Talaromyces marneffei; in the experiment on Pseudomonas aeruginosa; in experiment [1]; with Klebsiella pneumoniae) was <10 mm throughout. Moreover, the “inhibition zone (IZ)” value in the experiment on Aspergillus flavus and in the experiment on Aspergillus fumigatus was <10 mm each time. In addition, the minimal inhibitory concentration (MIC) (against Escherichia coli; against Staphylococcus aureus; in the experiment on Talaromyces marneffei; in the experiment on Pseudomonas aeruginosa; in experiment [1]; against Klebsiella pneumoniae) was 25 µg/mL (≈ 61.1 µM) throughout. In addition, the MIC against Aspergillus flavus and with Aspergillus fumigatus was 25 µg/mL (≈ 61.1 µM) in each case.

Regarding `Cc1ccc(OCc2ccccc2-c2nnc(-c3ccccc3)o2)cc1`, the “inhibition zone (IZ)” value (in the experiment with Escherichia coli; in the experiment on Staphylococcus aureus; in the experiment with Talaromyces marneffei; with Pseudomonas aeruginosa; in experiment [1]; in the experiment with Klebsiella pneumoniae) was <10 mm throughout. Moreover, the “inhibition zone (IZ)” value with Aspergillus flavus and with Aspergillus fumigatus was <10 mm throughout. In addition, the minimum inhibitory concentration (MIC) (in the experiment with Escherichia coli; against Staphylococcus aureus; in the experiment on Talaromyces marneffei; against Pseudomonas aeruginosa; in experiment [1]; in the experiment with Klebsiella pneumoniae) was 25 µg/mL (≈ 73 µM) in each case. The minimal inhibitory concentration (MIC) with Aspergillus flavus and in the experiment with Aspergillus fumigatus was 25 µg/mL (≈ 73 µM) each time.

Consider `Cc1ccccc1OCc1ccccc1-c1nnc(-c2ccc(Cl)cc2)o1`, for which the “inhibition zone (IZ)” value (in the experiment with Escherichia coli; in the experiment on Staphylococcus aureus; in the experiment with Talaromyces marneffei; with Pseudomonas aeruginosa; in experiment [1]; in the experiment on Klebsiella pneumoniae) was <10 mm throughout. The “inhibition zone (IZ)” value with Aspergillus flavus and with Aspergillus fumigatus was <10 mm in each case. Moreover, the MIC (in the experiment on Escherichia coli; in the experiment on Staphylococcus aureus; in the experiment with Talaromyces marneffei; in the experiment with Pseudomonas aeruginosa; in experiment [1]; with Klebsiella pneumoniae) was 25 µg/mL (≈ 66.3 µM) in each case. Moreover, the MIC against Aspergillus flavus and in the experiment on Aspergillus fumigatus was 25 µg/mL (≈ 66.3 µM) throughout.

Take `Cc1ccc(OCc2ccccc2-c2nnc(SCc3cccc(C)c3)o2)cc1`: the “inhibition zone (IZ)” value (with Escherichia coli; in the experiment on Staphylococcus aureus; in the experiment with Talaromyces marneffei; with Pseudomonas aeruginosa; in experiment [1]; in the experiment on Klebsiella pneumoniae) was 11 mm throughout. The “inhibition zone (IZ)” value in the experiment with Aspergillus flavus and in the experiment on Aspergillus fumigatus was 11 mm each time. For the same molecule, the MIC (in the experiment with Escherichia coli; against Staphylococcus aureus; in the experiment with Talaromyces marneffei; in the experiment with Pseudomonas aeruginosa; in experiment [1]; in the experiment on Klebsiella pneumoniae) was 12.5 µg/mL (≈ 31.1 µM) throughout. Moreover, the minimal inhibitory concentration (MIC) with Aspergillus flavus and against Aspergillus fumigatus was 12.5 µg/mL (≈ 31.1 µM) in each case.

In the case of `Cc1ccccc1OCc1ccccc1-c1nn(CN2CCOCC2)c(=S)o1`, the “inhibition zone (IZ)” value (with Escherichia coli; in the experiment on Staphylococcus aureus; in the experiment on Talaromyces marneffei; with Pseudomonas aeruginosa; in experiment [1]; with Klebsiella pneumoniae) was 11 mm each time. The “inhibition zone (IZ)” value in the experiment on Aspergillus flavus and in the experiment on Aspergillus fumigatus was 11 mm in each case. The MIC (with Escherichia coli; against Staphylococcus aureus; against Talaromyces marneffei; with Pseudomonas aeruginosa; in experiment [1]; against Klebsiella pneumoniae) was 12.5 µg/mL (≈ 31.4 µM) each time. The MIC against Aspergillus flavus and in the experiment on Aspergillus fumigatus was 12.5 µg/mL (≈ 31.4 µM) throughout.

Regarding `Cc1cccc(OCc2ccccc2-c2nnc(-c3ccccc3F)o2)c1`, the “inhibition zone (IZ)” value (with Escherichia coli; with Staphylococcus aureus; with Talaromyces marneffei; in the experiment with Pseudomonas aeruginosa; in experiment [1]; in the experiment on Klebsiella pneumoniae) was 16 mm each time. The “inhibition zone (IZ)” value in the experiment on Aspergillus flavus and in the experiment with Aspergillus fumigatus was 11 mm each time. For the same molecule, the minimal inhibitory concentration (MIC) (against Escherichia coli; in the experiment on Staphylococcus aureus; against Talaromyces marneffei; with Pseudomonas aeruginosa; in experiment [1]; in the experiment on Klebsiella pneumoniae) was 6.25 µg/mL (≈ 17.3 µM) each time. Further, the MIC against Aspergillus flavus and against Aspergillus fumigatus was 12.5 µg/mL (≈ 34.7 µM) each time.

As for `Cc1ccccc1OCc1ccccc1-c1nnc(SCc2ccccc2)o1`, the “inhibition zone (IZ)” value (with Escherichia coli; with Staphylococcus aureus; in the experiment with Talaromyces marneffei; in the experiment on Pseudomonas aeruginosa; in experiment [1]; with Klebsiella pneumoniae) was <10 mm each time. The “inhibition zone (IZ)” value with Aspergillus flavus and in the experiment with Aspergillus fumigatus was <10 mm in each case. The MIC (in the experiment on Escherichia coli; in the experiment on Staphylococcus aureus; against Talaromyces marneffei; with Pseudomonas aeruginosa; in experiment [1]; against Klebsiella pneumoniae) was 25 µg/mL (≈ 64.4 µM) throughout. For the same molecule, the MIC in the experiment with Aspergillus flavus and in the experiment on Aspergillus fumigatus was 25 µg/mL (≈ 64.4 µM) throughout.

As to `Cc1ccccc1OCc1ccccc1-c1nnc(SCc2ccc(Cl)cc2Cl)o1`, the “inhibition zone (IZ)” value stood at 11 mm in the experiment on Escherichia coli; 16 mm in the experiment with Staphylococcus aureus; 16 mm in the experiment with Talaromyces marneffei; 16 mm with Pseudomonas aeruginosa; 11 mm in experiment [1]; 16 mm with Klebsiella pneumoniae. In addition, the “inhibition zone (IZ)” value with Aspergillus flavus and with Aspergillus fumigatus was 16 mm in each case. Moreover, the minimum inhibitory concentration (MIC) in the experiment with Escherichia coli worked out at 12.5 µg/mL (≈ 27.3 µM); against Staphylococcus aureus, 6.25 µg/mL (≈ 13.7 µM); in the experiment with Talaromyces marneffei, 6.25 µg/mL (≈ 13.7 µM); in the experiment with Pseudomonas aeruginosa, 6.25 µg/mL (≈ 13.7 µM); in experiment [1], 12.5 µg/mL (≈ 27.3 µM); against Klebsiella pneumoniae, 6.25 µg/mL (≈ 13.7 µM). Besides, the MIC with Aspergillus flavus and in the experiment on Aspergillus fumigatus was 6.25 µg/mL (≈ 13.7 µM) each time.

For `Cc1ccccc1OCc1ccccc1-c1nnc(SCc2ccc(Cl)cc2)o1`, the “inhibition zone (IZ)” value (in the experiment with Escherichia coli; with Staphylococcus aureus; in the experiment with Talaromyces marneffei; in the experiment with Pseudomonas aeruginosa; in experiment [1]; with Klebsiella pneumoniae) was 11 mm throughout. In addition, the “inhibition zone (IZ)” value with Aspergillus flavus and in the experiment with Aspergillus fumigatus was 11 mm in each case. The MIC (with Escherichia coli; in the experiment with Staphylococcus aureus; in the experiment on Talaromyces marneffei; in the experiment with Pseudomonas aeruginosa; in experiment [1]; in the experiment with Klebsiella pneumoniae) was 12.5 µg/mL (≈ 29.6 µM) each time. The MIC against Aspergillus flavus and against Aspergillus fumigatus was 12.5 µg/mL (≈ 29.6 µM) each time.

On to `Cc1cccc(OCc2ccccc2-c2nnc(SCc3ccc(Cl)cc3)o2)c1`, for which the “inhibition zone (IZ)” value (with Escherichia coli; in the experiment on Staphylococcus aureus; with Talaromyces marneffei; with Pseudomonas aeruginosa; in experiment [1]; in the experiment on Klebsiella pneumoniae) was 11 mm throughout. In addition, the “inhibition zone (IZ)” value with Aspergillus flavus and with Aspergillus fumigatus was 11 mm in each case. Also, the MIC (with Escherichia coli; against Staphylococcus aureus; in the experiment on Talaromyces marneffei; against Pseudomonas aeruginosa; in experiment [1]; against Klebsiella pneumoniae) was 12.5 µg/mL (≈ 29.6 µM) in each case. Also, the MIC in the experiment on Aspergillus flavus and in the experiment on Aspergillus fumigatus was 12.5 µg/mL (≈ 29.6 µM) throughout.

Turning to `Cc1cccc(OCc2ccccc2-c2nn(CNc3ccc(Cl)cc3C(=O)C(F)(F)F)c(=S)o2)c1`, the “inhibition zone (IZ)” value (in the experiment with Escherichia coli; in the experiment with Staphylococcus aureus; with Talaromyces marneffei; in the experiment with Pseudomonas aeruginosa; in experiment [1]; in the experiment on Klebsiella pneumoniae) was <10 mm throughout. Also, the “inhibition zone (IZ)” value with Aspergillus flavus and with Aspergillus fumigatus was <10 mm in each case. The minimum inhibitory concentration (MIC) (against Escherichia coli; with Staphylococcus aureus; against Talaromyces marneffei; in the experiment on Pseudomonas aeruginosa; in experiment [1]; against Klebsiella pneumoniae) was 25 µg/mL (≈ 46.8 µM) throughout. The MIC against Aspergillus flavus and against Aspergillus fumigatus was 25 µg/mL (≈ 46.8 µM) throughout.

For `Cc1ccccc1OCc1ccccc1-c1nnc(-c2ccccc2)o1`, the “inhibition zone (IZ)” value (in the experiment with Escherichia coli; in the experiment on Staphylococcus aureus; with Talaromyces marneffei; in the experiment with Pseudomonas aeruginosa; in experiment [1]; in the experiment on Klebsiella pneumoniae) was <10 mm throughout. Further, the “inhibition zone (IZ)” value in the experiment with Aspergillus flavus and with Aspergillus fumigatus was <10 mm throughout. Further, the minimal inhibitory concentration (MIC) (in the experiment with Escherichia coli; in the experiment on Staphylococcus aureus; with Talaromyces marneffei; in the experiment with Pseudomonas aeruginosa; in experiment [1]; in the experiment with Klebsiella pneumoniae) was 25 µg/mL (≈ 73 µM) in each case. Also, the MIC against Aspergillus flavus and with Aspergillus fumigatus was 25 µg/mL (≈ 73 µM) each time.
